We go through 32 compounds from ChEMBL document CHEMBL4004830 (J Med Chem, 2017).

Activity calls are given as the source filed them. No cut-off for these calls is given here.

The target of assay [1] is Cyclin-dependent kinase 7/ cyclin H (Homo sapiens) (UniProt P51946+P50613). In words: (§1) Inhibition of CDK7/cyclin H (unknown origin) in presence of [gamma-33P]-ATP […]. In kind it is protein-complex assay.
Assay [2] concerns MDA-MB-453. In words: Growth inhibition of human MDA-MB-453 cells after 72 hrs by MTT assay. In kind it is functional. As to conditions: MDA-MB-453, 72 h. In a few lines:
(§2)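 72 h antiproliferation assay, resazurin read-out for MV4-11 and MTT read-out for MDA-MB-453; values from at least two replicates.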

Assay [3] has as its system MV4-11. In words: Growth inhibition of human MV4-11 cells after 72 hrs by resazurin assay. As to conditions: MV4-11, 72 h. In kind it is functional. In a few lines: as §2
The target of assay [4] is CDK9/cyclin T1 (Homo sapiens, UniProt P50750). In words: Inhibition of CDK9/cyclin T1 (unknown origin) in presence of [gamma-33P]-ATP […]. In kind it is protein-complex assay. As to conditions: read-out: Ki(app).
CDK9/cyclin T1, sequence (O60563 whole entry): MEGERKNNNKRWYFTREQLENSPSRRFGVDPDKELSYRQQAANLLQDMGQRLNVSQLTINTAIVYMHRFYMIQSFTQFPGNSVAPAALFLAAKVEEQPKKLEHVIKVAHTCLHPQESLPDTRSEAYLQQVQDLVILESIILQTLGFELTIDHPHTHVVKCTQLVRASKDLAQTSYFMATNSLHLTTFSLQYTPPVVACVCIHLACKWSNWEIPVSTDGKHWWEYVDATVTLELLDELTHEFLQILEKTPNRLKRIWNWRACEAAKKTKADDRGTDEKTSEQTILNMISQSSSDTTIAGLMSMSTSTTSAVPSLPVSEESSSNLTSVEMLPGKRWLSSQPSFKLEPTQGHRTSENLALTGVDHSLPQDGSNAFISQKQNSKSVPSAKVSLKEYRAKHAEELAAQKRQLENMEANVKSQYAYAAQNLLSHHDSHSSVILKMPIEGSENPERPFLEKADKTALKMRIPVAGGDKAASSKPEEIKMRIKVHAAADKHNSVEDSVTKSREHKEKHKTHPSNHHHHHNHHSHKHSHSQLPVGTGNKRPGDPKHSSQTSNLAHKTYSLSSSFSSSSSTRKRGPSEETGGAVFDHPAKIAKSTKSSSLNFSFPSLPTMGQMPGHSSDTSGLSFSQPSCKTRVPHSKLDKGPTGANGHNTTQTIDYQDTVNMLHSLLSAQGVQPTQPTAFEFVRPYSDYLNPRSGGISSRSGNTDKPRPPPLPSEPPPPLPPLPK
CDK9/cyclin T1, sequence (P50750 whole entry): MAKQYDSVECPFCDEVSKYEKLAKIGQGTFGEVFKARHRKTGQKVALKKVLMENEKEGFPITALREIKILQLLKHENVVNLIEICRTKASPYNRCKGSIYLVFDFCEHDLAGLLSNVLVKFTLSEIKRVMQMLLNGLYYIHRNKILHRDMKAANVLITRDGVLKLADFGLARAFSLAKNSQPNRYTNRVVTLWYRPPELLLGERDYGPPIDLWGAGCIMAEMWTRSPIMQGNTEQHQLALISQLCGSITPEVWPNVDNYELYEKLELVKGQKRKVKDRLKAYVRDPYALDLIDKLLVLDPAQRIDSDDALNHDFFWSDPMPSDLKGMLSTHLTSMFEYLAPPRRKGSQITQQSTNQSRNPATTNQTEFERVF
The target of assay [5] is Cyclin-dependent kinase 1/cyclin B1 (Homo sapiens) (UniProt P06493+P14635). In words: (§3) Inhibition of CDK1/cyclin B (unknown origin) in presence of [gamma-33P]-ATP […]. In kind it is protein-complex assay.
Cyclin-dependent kinase 1/cyclin B1 (Homo sapiens), sequence (P06493 whole entry, looked up): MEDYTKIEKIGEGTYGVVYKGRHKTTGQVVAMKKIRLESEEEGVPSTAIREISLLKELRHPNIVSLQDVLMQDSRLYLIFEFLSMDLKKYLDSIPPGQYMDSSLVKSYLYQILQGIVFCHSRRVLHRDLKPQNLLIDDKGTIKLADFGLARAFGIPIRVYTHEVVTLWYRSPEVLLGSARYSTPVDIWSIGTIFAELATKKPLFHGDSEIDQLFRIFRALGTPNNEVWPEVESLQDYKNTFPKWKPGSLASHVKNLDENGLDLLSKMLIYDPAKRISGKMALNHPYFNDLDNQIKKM
Cyclin-dependent kinase 1/cyclin B1 (Homo sapiens), sequence (P14635 whole entry, looked up): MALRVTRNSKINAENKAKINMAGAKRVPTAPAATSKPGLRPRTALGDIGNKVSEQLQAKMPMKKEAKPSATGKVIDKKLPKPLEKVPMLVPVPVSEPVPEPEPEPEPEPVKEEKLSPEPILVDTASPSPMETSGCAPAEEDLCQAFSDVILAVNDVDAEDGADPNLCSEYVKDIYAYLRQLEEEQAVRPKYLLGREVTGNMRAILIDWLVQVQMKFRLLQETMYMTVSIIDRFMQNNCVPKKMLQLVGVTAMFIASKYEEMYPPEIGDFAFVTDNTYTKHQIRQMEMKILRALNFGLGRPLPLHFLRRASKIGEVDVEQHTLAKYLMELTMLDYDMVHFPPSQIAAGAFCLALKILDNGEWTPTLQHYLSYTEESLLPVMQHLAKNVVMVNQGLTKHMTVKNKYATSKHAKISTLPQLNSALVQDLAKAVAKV
Assay [6] deals with Cyclin-dependent kinase 7/ cyclin H (Homo sapiens, UniProt P50613). The assay is described as §1. In kind it is protein-complex assay. As to conditions: read-out: Ki(app).
Cyclin-dependent kinase 7/ cyclin H, sequence (P51946 whole entry): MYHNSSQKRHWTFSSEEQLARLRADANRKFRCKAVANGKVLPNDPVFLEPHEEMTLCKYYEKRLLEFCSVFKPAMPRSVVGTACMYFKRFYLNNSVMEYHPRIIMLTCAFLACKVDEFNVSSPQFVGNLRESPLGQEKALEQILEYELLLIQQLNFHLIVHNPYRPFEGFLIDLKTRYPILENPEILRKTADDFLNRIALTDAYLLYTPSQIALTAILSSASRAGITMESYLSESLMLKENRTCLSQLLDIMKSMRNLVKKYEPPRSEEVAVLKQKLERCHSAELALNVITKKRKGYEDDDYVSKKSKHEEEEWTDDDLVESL
Cyclin-dependent kinase 7/ cyclin H, sequence (P50613 whole entry): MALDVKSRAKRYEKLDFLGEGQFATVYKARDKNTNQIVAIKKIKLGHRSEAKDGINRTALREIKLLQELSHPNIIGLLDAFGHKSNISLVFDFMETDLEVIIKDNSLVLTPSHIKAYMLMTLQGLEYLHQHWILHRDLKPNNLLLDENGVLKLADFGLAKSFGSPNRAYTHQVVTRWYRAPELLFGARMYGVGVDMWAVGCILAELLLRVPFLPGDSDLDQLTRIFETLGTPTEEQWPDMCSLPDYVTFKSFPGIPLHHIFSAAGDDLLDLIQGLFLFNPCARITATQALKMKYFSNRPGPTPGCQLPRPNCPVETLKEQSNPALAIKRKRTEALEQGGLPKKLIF
The target of assay [7] is Cyclin-dependent kinase 1/cyclin B1 (Homo sapiens, UniProt P06493). Described as §3. In kind it is protein-complex assay. As to conditions: read-out: Ki(app).
Cyclin-dependent kinase 1/cyclin B1, sequence (P06493 whole entry): as the sequence (P06493 whole entry, looked up) above
Cyclin-dependent kinase 1/cyclin B1, sequence (P14635 whole entry, further chain): as the sequence (P14635 whole entry, looked up) above
Assay [8] deals with CDK6/cyclin D3 (Homo sapiens, UniProt Q00534). In words: Inhibition of CDK6/cyclin D3 (unknown origin) in presence of [gamma-33P]-ATP […]. As to conditions: read-out: Ki(app). In kind it is protein-complex assay.
CDK6/cyclin D3, sequence (P30281 whole entry): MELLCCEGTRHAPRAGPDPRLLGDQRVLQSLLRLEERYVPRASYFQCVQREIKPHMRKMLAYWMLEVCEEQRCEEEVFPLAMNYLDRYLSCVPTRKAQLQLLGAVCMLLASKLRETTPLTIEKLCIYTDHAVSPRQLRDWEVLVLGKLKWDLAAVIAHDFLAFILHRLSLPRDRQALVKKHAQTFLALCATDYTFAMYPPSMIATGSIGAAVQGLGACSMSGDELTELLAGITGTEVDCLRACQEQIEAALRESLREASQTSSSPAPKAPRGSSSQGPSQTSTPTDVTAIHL
CDK6/cyclin D3, sequence (Q00534 whole entry): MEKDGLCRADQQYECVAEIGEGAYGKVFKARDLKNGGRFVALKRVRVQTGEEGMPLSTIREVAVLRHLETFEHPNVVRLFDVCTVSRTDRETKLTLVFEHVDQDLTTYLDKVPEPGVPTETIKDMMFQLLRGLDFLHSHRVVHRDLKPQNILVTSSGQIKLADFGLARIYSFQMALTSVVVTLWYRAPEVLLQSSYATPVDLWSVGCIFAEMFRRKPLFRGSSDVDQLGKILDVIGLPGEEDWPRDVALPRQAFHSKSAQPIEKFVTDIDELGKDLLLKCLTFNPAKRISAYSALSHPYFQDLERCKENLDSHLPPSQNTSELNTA
Assay [9] deals with Cyclin-dependent kinase 4/cyclin D1 (Homo sapiens, UniProt P11802). In words: Inhibition of CDK4/cyclin D1 (unknown origin) in presence of [gamma-33P]-ATP […]. In kind it is protein-complex assay. As to conditions: read-out: Ki(app).
Cyclin-dependent kinase 4/cyclin D1, sequence (P11802 whole entry): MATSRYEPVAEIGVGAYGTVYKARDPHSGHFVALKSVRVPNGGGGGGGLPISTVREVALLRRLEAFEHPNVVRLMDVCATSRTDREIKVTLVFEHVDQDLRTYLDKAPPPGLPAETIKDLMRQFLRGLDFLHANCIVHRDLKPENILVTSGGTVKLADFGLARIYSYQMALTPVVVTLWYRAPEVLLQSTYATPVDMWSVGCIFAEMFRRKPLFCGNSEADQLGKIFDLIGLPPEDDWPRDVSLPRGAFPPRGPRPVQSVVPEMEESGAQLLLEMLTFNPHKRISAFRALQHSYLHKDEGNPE
Cyclin-dependent kinase 4/cyclin D1, sequence (P24385 whole entry, further chain): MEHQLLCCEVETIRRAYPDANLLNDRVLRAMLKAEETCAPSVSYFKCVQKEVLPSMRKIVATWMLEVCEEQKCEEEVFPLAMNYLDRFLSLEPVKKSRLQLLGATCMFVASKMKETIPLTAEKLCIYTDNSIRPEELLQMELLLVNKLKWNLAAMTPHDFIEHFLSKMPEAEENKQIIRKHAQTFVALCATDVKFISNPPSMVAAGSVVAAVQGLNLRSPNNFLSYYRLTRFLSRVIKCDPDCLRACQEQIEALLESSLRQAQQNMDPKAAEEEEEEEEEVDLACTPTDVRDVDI
In assay [10] the target is CDK2/Cyclin A2 (Homo sapiens, UniProt P24941). In words: Inhibition of CDK2/cyclin A (unknown origin) in presence of [gamma-33P]-ATP […]. In kind it is protein-complex assay. As to conditions: read-out: Ki(app).

On to `Cc1nc(NC2CCCC2)sc1-c1nc(Nc2ccc(N3CCN(S(C)(=O)=O)CC3)cn2)ncc1F`, for which the “Ki(app)” value in assay [1] and in [5] was “inactive” in each case. Further, the values for the GI50 in assay [2] and in [3] were 2810 nM and 2630 nM, respectively. For the same compound, in assay [4], the Ki is above 5000 nM.

Take `Cc1nc(NC2CCCC2)sc1-c1nc(Nc2ccc(N3CCOCC3)cn2)ncc1F`: the Ki in assay [6] was above 5000 nM; in assay [4], above 5000 nM; in assay [7] it was 4350 nM. Besides, the GI50 in [2] is 1440 nM; in assay [3], 290 nM.

For `CCN1CCN(c2ccc(Nc3ncc(F)c(-c4sc(NC5CCCC5)nc4C)n3)nc2)CC1`, the Ki was 685 nM in assay [6] and above 5000 nM in assay [4]. For the same compound, the concentration for 50% growth inhibition (GI50) turned out to be 66 nM in [2] and 13 nM in [3]. The “Ki(app)” value in [5] was “inactive”.

Turning to `Cc1nc(NC2CCCC2)sc1-c1nc(Nc2ccc(N3CCNCC3)cn2)ncc1F`, the Ki in [6] was 790 nM. In addition, the GI50 in assay [2] was found to be 780 nM; in assay [3] it was 53 nM.

For the compound `O=CN1CCN(c2ccc(Nc3nccc(-c4sc(NC5CCCC5)nc4C(F)(F)F)n3)nc2)CC1`, the Ki in [6] is 1900 nM; in [4], above 5000 nM. Besides, the GI50 in assay [2] came out at 336 nM; in assay [3], 4 nM.

Turning to `Cc1nc(NC2CCCC2)sc1-c1ccnc(Nc2ccc(N3CCCNCC3)cn2)n1`, the Ki in [6] worked out at 282 nM. Also, the GI50 turned out to be 102 nM in assay [2] and 29 nM in [3].

As to `Cc1nc(NC(C)C)sc1-c1ccnc(Nc2ccc(N3CCN(C)CC3)cn2)n1`, the Ki in assay [6] was determined as 760 nM. Also, the GI50 in assay [2] amounted to 618 nM; in [3], 75 nM.

As to `FC(F)(F)c1nc(NC2CCCC2)sc1-c1ccnc(Nc2ccc(N3CCOCC3)cn2)n1`, the “Ki(app)” value in assay [1] and in assay [5] was “inactive” throughout. The GI50 was determined as 415 nM in assay [2] and 69 nM in assay [3]. Moreover, the Ki in assay [4] is above 5000 nM.

Regarding `Cc1nc(N(C2CCCC2)C2CCCC2)sc1-c1ccnc(Nc2ccc(N3CCNCC3)cn2)n1`, the Ki in assay [6] is above 5000 nM; in assay [8] it was 539 nM; in [4] it was above 5000 nM; in assay [9], 71 nM; in [10], above 5000 nM; in assay [7], above 5000 nM. Moreover, the GI50 in assay [2] worked out at 373 nM; in assay [3], 714 nM.

For the compound `Cc1nc(N(C)C2CCCC2)sc1-c1ccnc(Nc2ccc(N3CCN(C)CC3)cn2)n1`, the Ki in assay [6] and in [7] was above 5000 nM each time. The GI50 in [2] was 3360 nM; in assay [3], 20 nM.

On to `CC(=O)N1CCN(c2ccc(Nc3nccc(-c4sc(NC5CCCC5)nc4C)n3)nc2)CC1`, for which the Ki in assay [6] amounted to 3450 nM. The GI50 came to 591 nM in assay [2] and 24 nM in assay [3].

Regarding `Cc1nc(Nc2ccccc2)sc1-c1ccnc(Nc2ccc(N3CCNCC3)cn2)n1`, the Ki in assay [6] was 1660 nM; in assay [10], above 5000 nM. Besides, the values for the GI50 in assay [2] and in assay [3] were 279 nM and 56 nM, respectively.

For the compound `Cc1nc(NC(C)C)sc1-c1ccnc(Nc2ccc(N3CCCNCC3)cn2)n1`, the Ki is 1160 nM in assay [6] and above 5000 nM in assay [7]. The GI50 was determined as 938 nM in assay [2] and 255 nM in assay [3].

In the case of `CCN1CCN(c2ccc(Nc3nccc(-c4sc(NC5CCCC5)nc4C)n3)nc2)CC1`, the Ki in assay [6] is 780 nM. In addition, the GI50 in assay [2] turned out to be 287 nM; in assay [3], 9 nM.

For the compound `Cc1nc(NC2CCCC2)sc1-c1ccnc(Nc2ccc(N3CCCCC3)cn2)n1`, the “Ki(app)” value in assay [1] and in assay [5] was “inactive” in each case. The GI50 in [2] was 7040 nM; in [3], 191 nM. Besides, the Ki in assay [4] and in assay [10] was above 5000 nM each time.

For the compound `CN1CCN(c2ccc(Nc3nccc(-c4sc(NC5CCCC5)nc4C(F)(F)F)n3)nc2)CC1`, the Ki in assay [6] is 189 nM. Further, the GI50 in assay [2] was determined as 420 nM; in assay [3] it was 1 nM.

In the case of `Cc1nc(NC2CCCC2)sc1-c1ccnc(Nc2ccc(N3CCN(C)CC3)cn2)n1`, the Ki in [6] was determined as 865 nM. Also, the figures for the GI50 in [2] and in assay [3] were 130 nM and 9 nM, respectively.

Consider `Cc1nc(NC2CCCC2)sc1-c1ccnc(Nc2ccccn2)n1`, for which the GI50 in [2] was 4380 nM; in assay [3], 300 nM. In assay [4], the Ki was above 5000 nM.

As to `Cc1nc(NC2CCCC2)sc1-c1ccnc(Nc2ccc(N3CCC(N)CC3)cn2)n1`, the Ki in [6] worked out at 1190 nM. Besides, the GI50 in assay [2] was determined as 55 nM; in assay [3], 13 nM.

Take `CC(=O)N1CCN(c2ccc(Nc3nccc(-c4sc(NC5CCCC5)nc4C(F)(F)F)n3)nc2)CC1`: the values for the Ki in assay [6] and in assay [4] were 2610 nM and above 5000 nM, respectively. For the same compound, the results for the GI50 in assay [2] and in assay [3] were 77 nM and 12 nM, respectively.

`Cc1nc(N(C)c2ccccc2)sc1-c1ccnc(Nc2ccc(N3CCN(C)CC3)cn2)n1`: the Ki in assay [6] and in [7] was above 5000 nM each time. Moreover, the GI50 in assay [2] was found to be 150 nM; in assay [3] it was 421 nM.

Take `Cc1nc(N(C)C2CCCC2)sc1-c1ccnc(Nc2ccc(N3CCNCC3)cn2)n1`: the Ki in assay [6] is 3200 nM. The GI50 was found to be 402 nM in assay [2] and 285 nM in assay [3].

Take `CC(=O)N1CCN(c2ccc(Nc3nccc(-c4sc(NC(C)C)nc4C)n3)nc2)CC1`: in assay [6], the Ki stood at 4390 nM. The GI50 in [2] is 344 nM; in assay [3] it was 2070 nM.

On to `CC(=O)N1CCN(c2ccc(Nc3ncc(F)c(-c4sc(NC5CCCC5)nc4C)n3)nc2)CC1`, for which the Ki in assay [6] and in assay [7] was above 5000 nM throughout. Also, the GI50 in assay [2] is 8110 nM; in assay [3] it was 15 nM.

Take `Cc1nc(NC(C)C)sc1-c1ccnc(Nc2ccc(N3CCNCC3)cn2)n1`: the Ki in assay [6] worked out at 775 nM. The GI50 in [2] came to 31 nM; in assay [3], 93 nM.

For `FC(F)(F)c1nc(NC2CCCC2)sc1-c1ccnc(Nc2ccc(N3CCNCC3)cn2)n1`, the Ki in assay [6] came out at 194 nM. For the same compound, the GI50 in assay [2] is 81 nM; in assay [3], 2 nM.

Take `Cc1nc(NC2CCCC2)sc1-c1nc(Nc2ccc(N3CCCNCC3)cn2)ncc1F`: the Ki was 815 nM in assay [6] and above 5000 nM in assay [7]. Also, the figures for the GI50 in assay [2] and in [3] were 83 nM and 29 nM, respectively.

Regarding `CCN1CCN(Cc2ccc(Nc3nccc(-c4sc(NC5CCCC5)nc4C)n3)nc2)CC1`, the Ki in assay [6] is 211 nM; in assay [7], above 5000 nM. The GI50 came to 69 nM in assay [2] and 19 nM in [3].

Consider `Cc1nc(NC2CCCC2)sc1-c1ccnc(Nc2ccc(N3CCN(S(C)(=O)=O)CC3)cn2)n1`, for which the Ki in [6] was determined as 2640 nM; in [8], 55 nM; in assay [4], 1320 nM; in assay [9], 7 nM; in assay [10], 77 nM; in assay [7] it was 1100 nM. Besides, the GI50 in assay [2] came to 215 nM; in assay [3] it was 176 nM.

As for `CCN1CCN(Cc2ccc(Nc3ncc(F)c(-c4sc(NC5CCCC5)nc4C)n3)nc2)CC1` [ULECACICLIB], the Ki in assay [6] was 630 nM. Further, the GI50 was 622 nM in assay [2] and 10 nM in assay [3]. Further, in assay [5], the “Ki(app)” value is “inactive”.

For the compound `CC(=O)N1CCN(c2ccc(Nc3nccc(-c4sc(N(C)C5CCCC5)nc4C)n3)nc2)CC1`, the “Ki(app)” value in [1] was “inactive”. The GI50 is 6860 nM in assay [2] and 328 nM in assay [3]. The Ki in [4] was above 5000 nM.

Turning to `Cc1nc(NC(C)C)sc1-c1ccnc(Nc2ccc(N3CCOCC3)cn2)n1`, the Ki in assay [6], in assay [4] and in assay [7] was above 5000 nM throughout. The GI50 in assay [2] worked out at 115 nM; in assay [3], 32 nM.
